Experimental data as given in ChEMBL document CHEMBL1128475, “Synthesis, pharmacologic activity, and structure-activity relationships of a series of propafenone-related modulators of multidrug resistance” (1995).

Assays:
[1] = system: CCRF-CEM; assay: The effective dose was measured against P-glycoprotein expressing CCRF-CEM cells in the presence of 5 uM etoposide; assay type: functional; details: Homo sapiens, read-out: ED50 (the source's name)
Summary of the method: (§1)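 CCRF-CEM vcr 100 cells (selected stepwise in vincristine; kept in 100 ng/mL vincristine until 1 week before use), RPMI 1640 with 10% FCS. Cytotoxicity of daunomycin or etoposide by MTT reduction, formazan dissolved in 2-propanol/0.04 N HCl, absorbance read. Modifier at 5 μM; six toxin concentrations, triplicate points, ED50 estimated. Reversion potency = toxin ED50 without/with modifier.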

[2] = system: CCRF-CEM; assay: The chemosensitizing effect was measured against P-glycoprotein expressing CCRF-CEM cells in the presence of […]; assay type: functional; details: Homo sapiens, read-out: ED50 (the source's name); summary of the method: as §1
[3] = system: CCRF-CEM; assay: The reversion potency of compound was measured against P-glycoprotein expressing CCRF-CEM cells and expressed as the ratio of ED50 in the absence and presence of etoposide; assay type: functional, Homo sapiens; summary of the method: as §1
[4] = system: CCRF-CEM; assay: The percentage uptake of [3H]daunomycin in resistant CCRF-CEM vcr 100 cells to sensitive CCRF-CEM cells in presence of the compound.; assay type: functional, cell-based; details: Homo sapiens
Summary of the method: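 Rapid-centrifugation uptake. Resistant CCRF-CEM vcr 100 and sensitive CCRF-CEM cells at 5×10^6 cells/mL in RPMI 1640 with 2% FCS. Modifier (final 5 μM, from 100× DMSO stock) added 10 min before [3H]daunomycin (0.4 μCi/mL; total daunomycin final 1 μmol/L). Sampled at 0–60 min, spun through phthalate oil, pellets solubilized in NaOH/SDS, counted by LSC. Expressed as % of sensitive-cell uptake.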

[5] = system: CCRF-CEM; assay: The reversion potency of compound was measured against P-glycoprotein expressing CCRF-CEM cells and expressed as the ratio of ED50 in the absence and presence […]; assay type: functional, Homo sapiens
[6] = system: CCRF-CEM; assay: The effective dose was measured against P-glycoprotein expressing CCRF-CEM cells in the presence of […]; assay type: functional; details: Homo sapiens, read-out: ED50 (the source's name); summary of the method: as §1

Compound	EC50 [1] [nM]	EC50 [2] [nM]	RP [3]	Uptake [4] [%]	RP [5]	EC50 [6] [nM]
COc1ccc(N2CCN(CC(O)COc3ccccc3C(=O)CCc3ccccc3)CC2)cc1 (stereo not given)	948	33	3.7	96	42	–
CC(=O)c1ccccc1OCC(O)CN1CCCCC1 (stereo not given)	–	770	–	–	2	–
O=C(CCc1ccccc1)c1ccccc1OCC(O)CN1CCOCC1 (stereo not given)	–	359	–	–	4	–
O=C(CCc1ccccc1)c1ccccc1OCC(O)CN1CCCCC1 (stereo not given)	3300	46	1.1	83	30	–
O=C(CCc1ccccc1)c1ccccc1OCC(O)CN1CCN(c2ccc(F)cc2)CC1 (stereo not given)	1020	41	3.4	92	34	–
Cc1ccccc1N1CCN(CC(O)COc2ccccc2C(=O)CCc2ccccc2)CC1 (stereo not given)	648	43	5.4	96	33	–
CCCNCC(O)COc1ccccc1C(=O)CCc1ccccc1 (stereo not given) [PROPAFENONE]	–	88	–	65	16	–
CCN(CC)CC(O)COc1ccccc1C(=O)c1ccccc1 (stereo not given)	–	150	–	–	9	–
O=C(CCc1ccccc1)c1ccccc1OCC(O)CN1CCCC1 (stereo not given)	–	70	–	–	20	–
CCCN(C)CC(O)COc1ccccc1C(=O)CCc1ccccc1 (stereo not given)	–	55	–	–	26	–
COc1ccc(CCN(C)CCCC(C#N)(c2ccc(OC)c(OC)c2)C(C)C)cc1OC (stereo not given)	3400	–	–	79	–	45
CCN(CC)CC(O)COc1ccccc1C(=O)CCc1ccccc1 (stereo not given)	3400	115	–	68	12	–
CCCNCC(O)c1oc2ccccc2c1CCc1ccccc1 (stereo not given)	–	198	–	–	7	–
CC(C)N(CC(O)COc1ccccc1C(=O)CCc1ccccc1)C(C)C (stereo not given)	–	65	–	82	22	–
